Screening results deposited in PubChem by several laboratories.
Hits are enriched below; roughly 2.6% of the tested compounds scored in any of these assays.
TNAP inh noacc – blocks human TNAP activity with no phosphate acceptor present | P05186 | AID 1012 | inhibition, % at 20 µM | 200,000 tested, 0.26% active | purified TNAP, CDP-star luminescence, 30 min;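 active means tissue-nonspecific alkaline phosphatase inhibition above about 50% at 20 µM in the single-dose screen, limit read from the data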;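 further: 0% = DMSO negative control and 100% = EDTA positive control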
Target sequence (P05186 whole entry, looked up): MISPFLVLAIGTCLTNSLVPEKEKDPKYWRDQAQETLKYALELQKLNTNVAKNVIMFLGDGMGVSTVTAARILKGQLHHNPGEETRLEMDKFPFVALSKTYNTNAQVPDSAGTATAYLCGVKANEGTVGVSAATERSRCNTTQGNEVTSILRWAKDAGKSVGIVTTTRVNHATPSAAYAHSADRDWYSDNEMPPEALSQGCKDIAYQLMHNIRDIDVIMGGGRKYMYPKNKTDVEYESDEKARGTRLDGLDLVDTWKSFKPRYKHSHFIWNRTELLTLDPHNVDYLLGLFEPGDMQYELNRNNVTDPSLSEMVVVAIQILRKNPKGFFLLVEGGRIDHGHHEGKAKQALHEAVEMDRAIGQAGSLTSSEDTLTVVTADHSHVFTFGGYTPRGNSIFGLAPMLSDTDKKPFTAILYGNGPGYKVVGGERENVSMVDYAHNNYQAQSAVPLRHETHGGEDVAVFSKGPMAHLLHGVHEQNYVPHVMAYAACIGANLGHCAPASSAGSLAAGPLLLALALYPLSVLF
Arbovirus inh – arbovirus infection inhibition; 200,000 tested, 0.37% active; arbovirus infection cell-based antiviral screen; inhibition, % at 10 µM; in the data active means inhibition above about 30%
WT yeast gro inh – growth inhibition of WT yeast, mitochondrial fusion screen; mitochondrial fusion phenotypic screen, WT strain; inhibition, % at 10 µM; 190,000 tested, 2.1% active; in the data active means inhibition above about 58%; tested in S. cerevisiae
TNAP inh hi DEA – TNAP (human) inhibition, high acceptor; AID 1135; inhibition, % at 20 µM; 200,000 tested, 0.03% active; purified TNAP, CDP-star luminescence, 1 M DEA; P05186;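 active means over 50% inhibition of tissue-nonspecific alkaline phosphatase at 20 µM in the single-dose screen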;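 further: plate controls were DMSO wells for no effect and EDTA-quenched wells as full inhibition for full effect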
TNAP act hiacc – TNAP (human) activation, high acceptor | P05186 | purified TNAP, CDP-star luminescence, 1 M DEA, 30 min; stronger effect = higher value; 0 = EDTA background, 1 = DMSO-only activity | activation factor at 20 µM | 200,000 tested, under 10 active | AID 1136;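 active means activation factor at least 2 at 20 µM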
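Control set: EDTA negative control, DMSO positive control / Assay system: human TNAP / Quantity: TNAP 1/800 final / Evaluation: TNAP activation factor scaled between EDTA and DMSO control wells / Measured by: luminescent substrate turnover signal / Compound dosing: one dose, 20 µM / Times: 30 min enzyme reaction at room temperature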
* marks the source's active call; other numbers are inactive results; . = no result given.

SMILES | TNAP inh noacc | Arbovirus inh | WT yeast gro inh | TNAP inh hi DEA | TNAP act hiacc
COc1cccc(/C=N/n2c(C)nc3ccccc32)c1OC | -8 | 1 | 62* | -4 | 1
COc1ccc(C)cc1NC(=O)C1COc2ccccc2O1 (stereo not given) | -3 | 50* | 8 | 0 | 1
CSCCC(NC(=O)c1cc([N+](=O)[O-])ccc1Cl)C(=O)O (stereo not given) | -10 | 12 | -40 | -2 | 1
Cc1cc(Cl)ccc1OCC(=O)N1CCCCC1 | -1 | -7 | -1 | -2 | 1
CC(C)CCNC(=O)c1sc2ccc(S(=O)(=O)N3CCCCC3)cc2c1N | -6 | -2 | 39 | -4 | 1
N/C(=N\c1nc(CSc2nnnn2-c2ccccc2)cc(=O)[nH]1)Nc1ccccc1 | -21 | 0 | 6 | -11 | 1.1
Cc1ccc(OCC(=O)NCCc2c[nH]c3ccccc23)cc1 | -3 | -15 | 1 | 2 | 1
Fc1ccc(N2CCN(C3=Nc4cccc5cccc3c45)CC2)cc1 | -3 | -26 | 59* | 2 | 1
COc1ccc2[nH]cc(S(=O)(=O)c3ccc(C)cc3)c2c1 | 2 | 5 | -2 | -1 | 1
CC(C)CN(C(=O)c1nn(C)c(=O)c2ccccc12)c1nc2ccccc2s1 | -5 | 5 | 67* | -4 | 1
O=C(CSCC(=O)OCn1nnc2ccccc2c1=O)Nc1ccc(Cl)cc1 | -8 | 1 | 70* | 0 | 1
CCCOc1ccc(CNCCCOCC)cc1OC | -8 | -1 | -1 | -2 | 1
O=C(O)c1cc(-c2ccc(/C=C3\NC(=O)N(c4ccc(Cl)cc4)C3=O)o2)ccc1Cl | -3 | 58* | 3 | 4 | 1
Cc1cccc(CSc2nn3c(=O)c(C)nnc3s2)c1 | -12 | 40* | -4 | -4 | 1
O=[N+]([O-])c1ccc(/C=N/n2c(CO)nc3ccccc32)s1 | 5 | -6 | 11 | 0 | 1
C#CCn1cnc2c(cnn2-c2ccc(C)c(C)c2)c1=O | -1 | -3 | 60* | 5 | 0.9
CCOC(=O)c1c(CSc2ccccc2)n(C)c2cc(Br)c(OCC(O)CNC(CO)(CO)CO)cc12 (stereo not given) | -14 | -45 | -14 | -8 | 1.1
COc1ccccc1C(=O)N(CCN(C)C)c1nc2cc(C)cc(C)c2s1 | 5 | -7 | 13 | 3 | 1
C#CCOc1ccc(Cl)cc1/C=N/O | 13 | 6 | 31 | -6 | 1.1
CCO[C@H]1OC(C(=O)Nc2ccccc2)=C[C@@H](c2ccc(C(F)(F)F)cc2)[C@@H]1CCCO | 2 | -15 | 75* | 2 | 1
CC1CCCN(CCOc2ccc3ccccc3c2Br)C1 (stereo not given) | -22 | -19 | 59 | -8 | 1.1
Cc1cccc(NC(=O)NCCc2ccc(Cl)cc2)c1 | -7 | -5 | 8 | -6 | 1.1
O=c1/c(=C/c2cccc3ccccc23)sc2ncnn12 | 16 | 4 | 8 | -4 | 1
COc1cccc(C2SCC(=O)N2c2ccc(Br)cc2)c1OC (stereo not given) | -11 | 5 | 12 | -2 | 1
CCC(=O)N1CCN(c2ccc(OC)cc2[N+](=O)[O-])CC1 | -4 | -1 | 5 | 5 | 0.9
SMILES | TNAP inh noacc | Arbovirus inh | WT yeast gro inh | TNAP inh hi DEA | TNAP act hiacc
CCC1(C)N(O)C(C)(C)C(c2ccc(F)cc2)=[N+]1[O-] (stereo not given) | -4 | 3 | -4 | 2 | 1
COc1ccc(CC(=O)NC(C)c2nnc(SCC(=O)Nc3cc(C)ccc3OC)n2C)cc1 (stereo not given) | -4 | 4 | 4 | 0 | 1
CC(C)Nc1nc(NC(C)C)nc(SCCOC(=O)Nc2ccc(Cl)cc2Cl)n1 | 1 | -7 | 66* | 2 | 1
Cc1ccc(-n2nnnc2SCC(=O)Nc2cccc(NC(=O)c3ccco3)c2)cc1C | -3 | -19 | -10 | 1 | 1
Cc1c(-c2cccs2)[n+](=O)c2c(n1[O-])CCCC2 | -6 | -1 | -3 | 0 | 1
COc1ccccc1C/C(N)=N/OC(=O)/C=C/c1ccccc1 | -5 | 8 | 12 | -8 | 1.1
Fc1cccc(-c2cc3nc4c(c(NCc5ccco5)n3n2)CCCC4)c1 | -2 | 5 | 83* | 0 | 1
COc1ccc(C(C)=O)cc1CSc1nnc(Nc2ccccc2C)s1 | -26 | 4 | 12 | -3 | 1
COc1ccc(-c2csc3nc(-c4ccccc4OC)oc(=O)c23)cc1 | -7 | -30 | 52 | -5 | 1.1
Fc1ccc(CCNC(=S)Nc2ccc(F)c(Cl)c2)cc1 | -11 | -34 | 77* | -7 | 1.1
COC(=O)c1sccc1NC(=O)Cn1cnc2c1c(=O)n(C)c(=O)n2C | -7 | 13 | . | 0 | 1
O=C(Cc1cn2ccsc2n1)Nc1nc2c(s1)CCCC2 | 1 | -2 | 1 | 1 | 1
CC1(C)Cc2ccccc2C(=O)N1 | -10 | -1 | 5 | -3 | 1
Cc1csc(NC(=O)CN2C(=O)C3CC=CCC3C2=O)n1 (stereo not given) | -15 | 31* | 12 | -4 | 1
CCNc1nc(NC(C)(C)C)nc(N2CCCCC2)n1 | -6 | -7 | 78* | -4 | 1
O=C(CCCN1C(=O)c2ccccc2C1=O)NCCN1C(=O)S/C(=C\c2cccs2)C1=O | 6 | 2 | -2 | -3 | 1
C/C(CC1CC2=C(CC1(C)C)C(C)(C)CCC2)=N\NC(N)=S (stereo not given) | -11 | -18 | 76* | 7 | 0.9
Cc1nnc(NC(=O)CCSc2ccc(Cl)cc2)s1 | -8 | 0 | 5 | -4 | 1
O=C(CN1CCN(c2ccccc2)CC1)N/N=C/c1cccc(F)c1 | -5 | 6 | 1 | -3 | 1
O=CNCC(=O)NCCc1ccc(Cl)cc1 | -5 | 37* | -1 | -3 | 1
O=C(O)c1ccccc1C(=O)NNc1ccc(Cl)cc1 | -10 | -30 | 72* | -1 | 1
CCn1nnnc1SCC(=O)Nc1cccc(NC(C)=O)c1 | 2 | 9 | -9 | -7 | 1.1
CC(C)(C)c1ccc(CNc2ccc([N+](=O)[O-])cn2)cc1 | -5 | 21 | 80* | -6 | 1.1
C/C=C(\C)CN1CCN(c2cc(C)ccc2C)CC1 | -4 | -1 | 59* | 0 | 1
O=c1c2ccccc2c(-c2ccc(O)cc2)nn1-c1cccc(C(F)(F)F)c1 | -3 | -17 | 83* | 3 | 1
O=C(CCCOc1ccc(Cl)cc1Cl)N1CCCc2ccccc21 | -18 | -5 | 75* | -4 | 1
CC(C)(C)c1cc(OC(=O)c2ccccc2F)ccc1O | 0 | -35 | 72* | -2 | 1
Cc1cccc(OCc2n[nH]c(=S)n2Cc2ccccc2)c1 | 16 | 3 | 65* | -2 | 1
